Measured values from ChEMBL document CHEMBL2384906, “Biological activity, design, synthesis and structure activity relationship of some novel derivatives of curcumin containing sulfonamides” (Eur J Med Chem, 2013).
Values after ≈ are worked out from the molar mass of the structure shown. Active and inactive are the calls of the source. The calls are words filed in the database; no cut-off is given here.

Tests used:
[1] = test system: Mus musculus; assay: Antiinflammatory activity in mouse assessed as inhibition of carrageenan-induced increase in paw volume at 200 mg/kg administered 1 hr prior to carrageenan challenge measured after 3 hrs relative to control; assay type: functional
Procedure, shortened: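 Mice were fasted 2 h and placed in groups of five. Controls received saline i.p. Phenylbutazone was given at 100 mg/kg i.p., curcumin at 200 mg/kg i.p., and derivatives at 200 mg/kg. After 1 h, 0.1 mL of 1% carrageenan in saline was injected subplantar into the right hind paw. Paw volume was followed by plethysmometer for 3 h, and % inhibition was calculated as (Vc − Vt)/Vc × 100.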

[2] = test system: HCT-116; assay: Cytotoxicity against human HCT116 cells after 24 hrs by MTT assay; assay type: functional, cell-based
Procedure, shortened: (§1)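 The MTT assay seeded 5 × 10⁴ cells per well and grew them 24 h in RPMI 1640 with compound at 2.5–200 µM. Medium without cells was the blank and adriamycin the positive control. MTT was added for 4 h at 37 °C, formazan was solubilised, and absorbance was read at 570 nm. IC50 is the concentration that cuts viability 50% against untreated cells.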

[3] = test system: QG-56; assay: Cytotoxicity against human QG56 cells after 24 hrs by MTT assay; assay type: functional, cell-based; procedure, shortened: as §1
[4] = test system: HeLa; assay: Cytotoxicity against human HeLa cells after 24 hrs by MTT assay; assay type: functional, cell-based; procedure, shortened: as §1
[5] = test system: HepG2; assay: Cytotoxicity against human HepG2 cells after 24 hrs by MTT assay; assay type: functional, cell-based; procedure, shortened: as §1
[6] = test system: Trichoderma viride; assay: Antifungal activity against Trichoderma viride MTCC 1107 after 48 hrs; assay type: functional; conditions: MTCC 1107, 48 h
[7] = test system: Trichoderma viride; assay: Antifungal activity against Trichoderma viride MTCC 1107 assessed as zone of inhibition at 20 uM after 48 hrs by disc diffusion method; assay type: functional; conditions: MTCC 1107, 48 h, read-out: IZ
Procedure, shortened: (§2)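 Spores from 4-day potato dextrose agar cultures, suspended in sterile water at 1.5 × 10⁵ CFU/mL. 0.2 mL was spread on potato dextrose agar. 5 mm filter-paper discs soaked with test compound were laid on the lawn. Incubation was 48 h at 28 °C, then the inhibition zone was measured in mm. Fluconazole was the positive control and acetone the negative control.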

[8] = test system: Trichoderma viride; assay: Antifungal activity against Trichoderma viride MTCC 1107 assessed as zone of inhibition at 40 uM after 48 hrs by disc diffusion method; assay type: functional; conditions: MTCC 1107, 48 h, read-out: IZ; procedure, shortened: as §2
[9] = test system: Trichoderma viride; assay: Antifungal activity against Trichoderma viride MTCC 1107 assessed as zone of inhibition at 80 uM after 48 hrs by disc diffusion method; assay type: functional; conditions: MTCC 1107, 48 h, read-out: IZ; procedure, shortened: as §2
[10] = test system: Curvularia lunata; assay: Antifungal activity against Curvularia lunata MTCC 581 after 48 hrs; assay type: functional; conditions: MTCC 581, 48 h
[11] = test system: Curvularia lunata; assay: Antifungal activity against Curvularia lunata MTCC 581 assessed as zone of inhibition at 20 uM after 48 hrs by disc diffusion method; assay type: functional; conditions: MTCC 581, 48 h, read-out: IZ; procedure, shortened: as §2
[12] = test system: Curvularia lunata; assay: Antifungal activity against Curvularia lunata MTCC 581 assessed as zone of inhibition at 40 uM after 48 hrs by disc diffusion method; assay type: functional; conditions: MTCC 581, 48 h, read-out: IZ; procedure, shortened: as §2
[13] = test system: Aspergillus flavus; assay: Antifungal activity against Aspergillus flavus MTCC 1021 after 48 hrs; assay type: functional; conditions: MTCC 1021, 48 h
[14] = test system: Curvularia lunata; assay: Antifungal activity against Curvularia lunata MTCC 581 assessed as zone of inhibition at 80 uM after 48 hrs by disc diffusion method; assay type: functional; conditions: MTCC 581, 48 h, read-out: IZ; procedure, shortened: as §2
[15] = test system: Aspergillus flavus; assay: Antifungal activity against Aspergillus flavus MTCC 1021 assessed as zone of inhibition at 20 uM after 48 hrs by disc diffusion method; assay type: functional; procedure, shortened: as §2
[16] = test system: Aspergillus flavus; assay: Antifungal activity against Aspergillus flavus MTCC 1021 assessed as zone of inhibition at 40 uM after 48 hrs by disc diffusion method; assay type: functional; conditions: MTCC 1021, 48 h, read-out: IZ; procedure, shortened: as §2
[17] = test system: Aspergillus flavus; assay: Antifungal activity against Aspergillus flavus MTCC 1021 assessed as zone of inhibition at 80 uM after 48 hrs by disc diffusion method; assay type: functional; conditions: MTCC 1021, 48 h, read-out: IZ; procedure, shortened: as §2
[18] = test system: Aspergillus niger; assay: Antifungal activity against Aspergillus niger MTCC 1108 after 48 hrs; assay type: functional; conditions: MTCC 1108, 48 h
[19] = test system: Aspergillus niger; assay: Antifungal activity against Aspergillus niger MTCC 1108 assessed as zone of inhibition at 20 uM after 48 hrs by disc diffusion method; assay type: functional; conditions: MTCC 1108, 48 h, read-out: IZ; procedure, shortened: as §2
[20] = test system: Aspergillus niger; assay: Antifungal activity against Aspergillus niger MTCC 1108 assessed as zone of inhibition at 40 uM after 48 hrs by disc diffusion method; assay type: functional; conditions: MTCC 1108, 48 h, read-out: IZ; procedure, shortened: as §2
[21] = test system: Aspergillus niger; assay: Antifungal activity against Aspergillus niger MTCC 1108 assessed as zone of inhibition at 80 uM after 48 hrs by disc diffusion method; assay type: functional; conditions: MTCC 1108, 48 h, read-out: IZ; procedure, shortened: as §2
[22] = test system: Escherichia coli; assay: Antimicrobial activity against Escherichia coli ATCC 35218 after 24 hrs by broth micro serial dilution method; assay type: functional; conditions: ATCC 35218, 24 h
Procedure, shortened: (§3)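 This was broth microdilution in autoclaved Mueller-Hinton broth. 150 µL of compound per well was serially diluted […], and 50 µL of test organism was added. Plates were incubated 24 h at 37 °C and optical density was read.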

[23] = test system: Escherichia coli; assay: Antimicrobial activity against Escherichia coli ATCC 35218 assessed as diameter of inhibition zone at 20 uM after 24 hrs by Kirby -Baur disc diffusion method; assay type: functional; conditions: ATCC 35218, 24 h, read-out: DIZ
Procedure, shortened: (§4)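 Kirby-Bauer disc diffusion was used. Acetone stocks (160 µM) were serially doubled down to 80, 40 and 20 µM. 4 µL of each went onto 5 mm sterile paper discs, which were dried 30 min at 50 °C. Inoculum was 1.5 × 10⁸ CFU/mL diluted to 3 × 10² CFU/mL, and 50 µL was spread on Mueller-Hinton agar. After 24 h at 37 °C the inhibition-zone diameter was measured. Ciprofloxacin served as positive control.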

[24] = test system: Escherichia coli; assay: Antimicrobial activity against Escherichia coli ATCC 35218 assessed as diameter of inhibition zone at 40 uM after 24 hrs by Kirby -Baur disc diffusion method; assay type: functional; conditions: ATCC 35218, 24 h, read-out: DIZ; procedure, shortened: as §4
[25] = test system: Escherichia coli; assay: Antimicrobial activity against Escherichia coli ATCC 35218 assessed as diameter of inhibition zone at 80 uM after 24 hrs by Kirby -Baur disc diffusion method; assay type: functional; conditions: ATCC 35218, 24 h, read-out: DIZ; procedure, shortened: as §4
[26] = test system: Pseudomonas aeruginosa; assay: Antimicrobial activity against Pseudomonas aeruginosa ATCC 15499 after 24 hrs by broth micro serial dilution method; assay type: functional; conditions: ATCC 15499, 24 h; procedure, shortened: as §3
[27] = test system: Pseudomonas aeruginosa; assay: Antimicrobial activity against Pseudomonas aeruginosa ATCC 15499 assessed as diameter of inhibition zone at 20 uM after 24 hrs by Kirby -Baur disc diffusion method; assay type: functional; conditions: ATCC 15499, 24 h, read-out: DIZ; procedure, shortened: as §4
[28] = test system: Pseudomonas aeruginosa; assay: Antimicrobial activity against Pseudomonas aeruginosa ATCC 15499 assessed as diameter of inhibition zone at 40 uM after 24 hrs by Kirby -Baur disc diffusion method; assay type: functional; conditions: ATCC 15499, 24 h, read-out: DIZ; procedure, shortened: as §4
[29] = test system: Pseudomonas aeruginosa; assay: Antimicrobial activity against Pseudomonas aeruginosa ATCC 15499 assessed as diameter of inhibition zone at 80 uM after 24 hrs by Kirby -Baur disc diffusion method; assay type: functional; conditions: ATCC 15499, 24 h, read-out: DIZ; procedure, shortened: as §4
[30] = test system: Salmonella typhi; assay: Antimicrobial activity against Salmonella typhi ATCC 23564 after 24 hrs by broth micro serial dilution method; assay type: functional, Salmonella enterica subsp. enterica serovar Typhi; conditions: Salmonella enterica, ATCC 23564, 24 h
[31] = test system: Salmonella typhi; assay: Antimicrobial activity against Salmonella typhi ATCC 23564 assessed as diameter of inhibition zone at 20 uM after 24 hrs by Kirby -Baur disc diffusion method; assay type: functional, Salmonella enterica subsp. enterica serovar Typhi; conditions: Salmonella enterica, ATCC 23564, 24 h; read-out: DIZ
[32] = test system: Salmonella typhi; assay: Antimicrobial activity against Salmonella typhi ATCC 23564 assessed as diameter of inhibition zone at 40 uM after 24 hrs by Kirby -Baur disc diffusion method; assay type: functional, Salmonella enterica subsp. enterica serovar Typhi; conditions: Salmonella enterica, ATCC 23564, 24 h; read-out: DIZ
[33] = test system: Salmonella typhi; assay: Antimicrobial activity against Salmonella typhi ATCC 23564 assessed as diameter of inhibition zone at 80 uM after 24 hrs by Kirby -Baur disc diffusion method; assay type: functional, Salmonella enterica subsp. enterica serovar Typhi; conditions: Salmonella enterica, ATCC 23564, 24 h; read-out: DIZ
[34] = test system: Bacillus cereus; assay: Antimicrobial activity against Bacillus cereus MTCC 7350 after 24 hrs by broth micro serial dilution method; assay type: functional; conditions: MTCC 7350, 24 h; procedure, shortened: as §3
[35] = test system: Bacillus cereus; assay: Antimicrobial activity against Bacillus cereus MTCC 7350 assessed as diameter of inhibition zone at 20 uM after 24 hrs by Kirby -Baur disc diffusion method; assay type: functional; procedure, shortened: as §4
[36] = test system: Bacillus cereus; assay: Antimicrobial activity against Bacillus cereus MTCC 7350 assessed as diameter of inhibition zone at 40 uM after 24 hrs by Kirby -Baur disc diffusion method; assay type: functional; conditions: MTCC 7350, 24 h, read-out: DIZ; procedure, shortened: as §4
[37] = test system: Bacillus cereus; assay: Antimicrobial activity against Bacillus cereus MTCC 7350 assessed as diameter of inhibition zone at 80 uM after 24 hrs by Kirby -Baur disc diffusion method; assay type: functional; conditions: MTCC 7350, 24 h, read-out: DIZ; procedure, shortened: as §4
[38] = test system: Staphylococcus aureus; assay: Antimicrobial activity against Staphylococcus aureus ATCC 11632 after 24 hrs by broth micro serial dilution method; assay type: functional; conditions: ATCC 11632, 24 h; procedure, shortened: as §3
[39] = test system: Staphylococcus aureus; assay: Antimicrobial activity against Staphylococcus aureus ATCC 11632 assessed as diameter of inhibition zone at 20 uM after 24 hrs by Kirby -Baur disc diffusion method; assay type: functional; conditions: ATCC 11632, 24 h, read-out: DIZ; procedure, shortened: as §4
[40] = test system: Staphylococcus aureus; assay: Antimicrobial activity against Staphylococcus aureus ATCC 11632 assessed as diameter of inhibition zone at 40 uM after 24 hrs by Kirby -Baur disc diffusion method; assay type: functional; conditions: ATCC 11632, 24 h, read-out: DIZ; procedure, shortened: as §4
[41] = test system: Staphylococcus aureus; assay: Antimicrobial activity against Staphylococcus aureus ATCC 11632 assessed as diameter of inhibition zone at 80 uM after 24 hrs by Kirby -Baur disc diffusion method; assay type: functional; conditions: ATCC 11632, 24 h, read-out: DIZ; procedure, shortened: as §4

COc1cc(/C=C/C(O)=C/C(/C=C/c2ccc(O)c(OC)c2)=N/c2ccc(S(=O)(=O)Nc3nc(C)cc(C)n3)cc2)ccc1O
inhibition in vivo at 200 mg/kg [1]: 38.7%
IC50 [2]: 25 µM
IC50 [3]: 50 µM
IC50 [4]: 25 µM
IC50 [5]: 25 µM
MIC [6]: 20 µM (≈ 12.6 µg/mL)
zone of inhibition at 20 µM [7]: 18 mm
zone of inhibition at 40 µM [8]: 19 mm
zone of inhibition at 80 µM [9]: 22 mm
MIC [10]: 20 µM (≈ 12.6 µg/mL)
zone of inhibition at 20 µM [11]: 12 mm
zone of inhibition at 40 µM [12]: 16 mm
MIC [13]: > 80 µM
zone of inhibition at 80 µM [14]: 19 mm
inhibition zone (IZ) [15]: inactive
zone of inhibition at 40 µM [16]: 9 mm
zone of inhibition at 80 µM [17]: 11 mm
MIC [18]: 20 µM (≈ 12.6 µg/mL)
zone of inhibition at 20 µM [19]: 12 mm
zone of inhibition at 40 µM [20]: 14 mm
zone of inhibition at 80 µM [21]: 16 mm
MIC [22]: 20 µM (≈ 12.6 µg/mL)
zone of inhibition at 20 µM [23]: 21 mm
zone of inhibition at 40 µM [24]: 21 mm
zone of inhibition at 80 µM [25]: 23 mm
MIC [26]: 20 µM (≈ 12.6 µg/mL)
zone of inhibition at 20 µM [27]: 10 mm
zone of inhibition at 40 µM [28]: 16 mm
zone of inhibition at 80 µM [29]: 19 mm
MIC [30]: 20 µM (≈ 12.6 µg/mL)
zone of inhibition at 20 µM [31]: 10 mm
zone of inhibition at 40 µM [32]: 14 mm
zone of inhibition at 80 µM [33]: 17 mm
MIC [34]: 20 µM (≈ 12.6 µg/mL)
diameter of the inhibition zone (DIZ) [35]: inactive
zone of inhibition at 40 µM [36]: 9 mm
zone of inhibition at 80 µM [37]: 12 mm
MIC [38]: 20 µM (≈ 12.6 µg/mL)
zone of inhibition at 20 µM [39]: 16 mm
zone of inhibition at 40 µM [40]: 18 mm
zone of inhibition at 80 µM [41]: 22 mm
